697 NFkB inh: lowers PMA/ionomycin-induced NF-kB signal in 697 B cells. 697 B-cell NF-kB luciferase reporter, 16 h. inhibition, % at 4 µM. 330,000 compounds, 0.33% hits. AID 435022; in the data active means inhibition above about 35%
Jurkat NFkB inh: inhibitors of the PMA/ionomycin-induced NF-kB reporter in Jurkat cells; 330,000 compounds, 0.53% hits; PMA/ionomycin-induced NF-kB luciferase reporter, luminescence; AID 435003; inhibition, % at 4 µM; in the data active means inhibition above about 50%
JMJD2C inh: blocks human GASC-1 demethylase activity. GST-JMJD2C(1-420) H3K9me3 demethylation, DELFIA europium. inhibition, % at 2.35 µM. 330,000 compounds, 0.069% hits. Q9H3R0;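 active means more than half of a compound's replicate wells show inhibition beyond 50%, single wells judged on their own value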;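 further: signal counts dimethyl H3K9 product captured on neutravidin plate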
Target sequence (Q9H3R0 1-420 limits assumed): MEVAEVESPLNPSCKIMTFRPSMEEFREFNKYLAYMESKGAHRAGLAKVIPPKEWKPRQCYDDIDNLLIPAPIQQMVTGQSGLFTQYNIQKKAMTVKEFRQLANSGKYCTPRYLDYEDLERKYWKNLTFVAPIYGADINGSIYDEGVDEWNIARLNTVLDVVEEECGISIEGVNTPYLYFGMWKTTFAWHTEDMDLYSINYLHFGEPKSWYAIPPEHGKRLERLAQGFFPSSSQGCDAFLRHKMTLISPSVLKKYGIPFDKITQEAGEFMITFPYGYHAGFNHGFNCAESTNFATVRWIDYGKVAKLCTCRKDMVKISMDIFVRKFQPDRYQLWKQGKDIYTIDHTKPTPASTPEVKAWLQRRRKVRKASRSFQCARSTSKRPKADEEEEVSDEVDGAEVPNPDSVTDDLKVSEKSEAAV
NR2E3 ag-1: agonists of human nuclear receptor NR2E3; inhibition of corepressor binding, % at 4.78 µM; Q9Y5X4; 320,000 compounds, 0.12% hits; GST-NR2E3/biotin-RetCOR TR-FRET, 1536-well;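 active means percent inhibition above the cutoff of mean plus 3 SD of all tested compounds, set per screening campaign, cut at about 20% in these data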
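Test system – NR2E3–RetCOR corepressor complex · Quantity – NR2E3 fusion 1.35 nM · Buffer or medium – Tris pH 7.5 · Incubation – Compound–protein incubation for 5 h at 4 °C · Technique – TR-FRET, Eu(K)-anti-GST donor, streptavidin-D2 acceptor, ex 340, em 617/671 nm · Evaluation – percent inhibition of 671/617 nm emission ratio versus biotin and DMSO controls · Plate – 1536-well format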
NR2E3 ag-2: activates human NR2E3 receptor; Q9Y5X4; CHO-S Gal4-NCOR/VP16-NR2E3 two-hybrid, luciferase; inhibition of corepressor binding, % at 3.98 µM; 360,000 compounds, 0.35% hits; AID 602229;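 active means inhibition above the mean of all tested compounds plus 3 SD, cut at about 70% in these data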;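 further: higher means lower luciferase signal from less NR2E3 corepressor binding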
GalR3 antag: blocks the human galanin receptor 3; 360,000 compounds, 0.44% hits; HEK293 GalR3-CNG cAMP membrane potential fluorescence; galR3 body fused to GalR1 C-terminus; O60755; AID 651719; inhibition, % at 3 µM;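 active means inhibition above the screen-wide average plus 3 SD, cut at about 13% in these data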;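 further: forskolin and galanin both at EC90 stimulate the cells; cAMP rise reported by CNG channel membrane potential dye signal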
Target sequence (O60755 1-299 limits assumed): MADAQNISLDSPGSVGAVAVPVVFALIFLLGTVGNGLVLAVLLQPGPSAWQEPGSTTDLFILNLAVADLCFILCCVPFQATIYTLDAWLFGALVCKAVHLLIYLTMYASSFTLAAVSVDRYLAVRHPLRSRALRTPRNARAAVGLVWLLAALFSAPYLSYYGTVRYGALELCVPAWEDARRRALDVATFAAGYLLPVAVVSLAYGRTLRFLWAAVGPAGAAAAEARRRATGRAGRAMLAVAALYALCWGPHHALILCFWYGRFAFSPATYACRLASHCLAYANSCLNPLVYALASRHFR
Jurkat NFkB conf: inhibitors of the PMA/ionomycin-induced NF-kB reporter in Jurkat cells, retest | shares compounds with Jurkat NFkB inh | Jurkat NF-kB luciferase, 16 h | inhibition, % at 4 µM | 2,700 compounds, 27% hits | AID 435020;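 active means inhibition reaching about 45% at 4 µM in either replicate, limit read from the data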
697 NFkB conf: inhibitors of the PMA/ionomycin-induced NF-kB reporter in 697 B cells, retest; 697 B-cell NF-kB luciferase, 16 h; 2,000 compounds, 35% hits; inhibition, % at 4 µM; shares compounds with 697 NFkB inh; in the data active means inhibition mostly above about 28%, no sharp cut-off; inactive means mostly below about 22%
Large screens that a line does not name were inactive (follow-up assays come after a bar, where shown). Compounds with a hit are over-represented: about 1.5% of the library has one in this group of screens.

CC(=O)Nc1cccc(-c2csc(Nc3ccc(C)cn3)n2)c1	none | Jurkat NFkB conf inactive | 697 NFkB conf inactive
Cc1ccc(CCC(=O)Nc2ccc(N(C)C)cc2)o1	none
O=C(NCCc1cn2ccccc2n1)c1ccccc1F	none
CCN(CC)S(=O)(=O)c1ccc(Oc2ccc(S(=O)(=O)N(CC)CC)cc2)cc1	697 NFkB inh 84, Jurkat NFkB inh 55 | Jurkat NFkB conf 75 | 697 NFkB conf 87
COc1ccc(C2=NN3C(C2)c2ccccc2OC32C(=O)N(C)c3ccccc32)cc1 (stereo not drawn)	none | Jurkat NFkB conf inactive | 697 NFkB conf inactive
CC(CC(=O)NCCc1ccc(F)cc1)c1ccccc1 (stereo not drawn)	none
Oc1ccc(C=NNc2nc3ccccc3s2)c(O)c1	none (no result: 697 NFkB inh, Jurkat NFkB inh, JMJD2C inh, NR2E3 ag-1)
O=C(c1ccccc1)n1c(=S)nc2ccccn21	none | Jurkat NFkB conf inactive | 697 NFkB conf inactive
CCCc1cc(C(=O)Nc2nccs2)cs1	none | Jurkat NFkB conf inactive
CCN1CCN(c2ccc(NC(=O)c3ccc4c(c3)OCCO4)cc2C)CC1	none (no result: JMJD2C inh, NR2E3 ag-1) | Jurkat NFkB conf inactive
CCN(CCCNC(=O)C1CCC(=O)N1Cc1ccccc1Cl)c1cccc(C)c1 (stereo not drawn)	none
COc1ccc(C(=O)Nc2ccc3ccccc3c2)cc1	none | Jurkat NFkB conf inactive | 697 NFkB conf inactive
COC(=O)c1cc2c(c3c4cc(C)ccc4n(S(=O)(=O)c4ccc(OC)cc4)c13)C(=O)N(Cc1ccccc1)C2	none (no result: 697 NFkB inh, Jurkat NFkB inh, JMJD2C inh, NR2E3 ag-1, NR2E3 ag-2)
COc1ccc(N2CCN(CCCn3c(=S)[nH]c4ccccc4c3=O)CC2)cc1	none | 697 NFkB conf inactive
CCCCCCCCCCCCCCCC[n+]1cccc2ccccc21	697 NFkB inh 62, Jurkat NFkB inh 88 | Jurkat NFkB conf 88 | 697 NFkB conf 23
Oc1cccc(C(O)CNCc2ccc(OCc3ccc(Cl)cc3Cl)cc2)c1 (stereo not drawn)	none
CCc1ccc(-c2nc(CS(=O)CC(=O)NCc3ccco3)c(C)o2)cc1 (stereo not drawn)	697 NFkB inh 36, Jurkat NFkB inh 51 | Jurkat NFkB conf 56 | 697 NFkB conf 35
O=C(NC(=S)Nc1ccc(Cl)cn1)c1cccs1	none | Jurkat NFkB conf inactive | 697 NFkB conf inactive
CCN1C(=O)[C@@H]2[C@@H](c3ccc(-c4ccc(F)cc4)cc3)N3CCCC[C@@]3(C(=O)OC)[C@@H]2C1=O	none
CC(=O)CCSc1ncnc2sc(-c3ccccc3)cc12	none | 697 NFkB conf inactive
CC1C=CCC2C(=O)N(c3cccc(C(=O)Nc4ccc(F)cc4)c3)C(=O)C12 (stereo not drawn)	none
CCCCCCn1ccc(=N)cc1	697 NFkB inh 72, Jurkat NFkB inh 63 | Jurkat NFkB conf 56 | 697 NFkB conf 73
COc1ccccc1CCn1cnc(-c2ccccc2OC)c1CC(C)C	none (no result: 697 NFkB inh, Jurkat NFkB inh, JMJD2C inh, NR2E3 ag-1, NR2E3 ag-2)
O=[N+]([O-])c1cc(C=Nc2cccc3c(O)cccc23)ccc1Cl	none (no result: NR2E3 ag-2, GalR3 antag)
COc1ccc(C(=O)NC(=S)N2CCN(C)CC2)cc1Br	none
CC(C)c1ccc(/C=C/C(=O)NC2=NCCS2)cc1	none (no result: NR2E3 ag-2, GalR3 antag) | Jurkat NFkB conf inactive
Clc1ccc(-c2cnn3c(-c4ccncc4)ccnc23)cc1	none | Jurkat NFkB conf inactive | 697 NFkB conf inactive
CC(=Nc1ccc(C)cc1)c1sc2ccccc2c1O	none | Jurkat NFkB conf inactive | 697 NFkB conf inactive
CC(C)(C)C(=O)Nc1ccc(C(=O)OC2CCCCC2)cc1	none (no result: GalR3 antag) | Jurkat NFkB conf inactive | 697 NFkB conf inactive
Cc1ccc2nc(SCC(=O)NCc3ccccc3)nc(=O)n2c1	none
CC(=O)c1ccc(S(=O)(=O)N2CCN(C(=O)CCC3CCCC3)CC2)cc1	none (no result: JMJD2C inh, NR2E3 ag-1)
COc1ccc(-n2nc3c(c2NC(=O)COc2ccccc2F)CS(=O)(=O)C3)cc1	none
ONC(=Nc1ccccc1)C(=Nc1ccccc1)NO	none
O=C1c2ccc(Oc3cccc([N+](=O)[O-])c3)cc2C(=O)N1c1ccccn1	none
Cc1cccc(C(=O)Nc2ccc3ccccc3c2)c1	none | Jurkat NFkB conf inactive | 697 NFkB conf inactive
Nc1nc2nn(-c3ccccc3)nc2c(=O)[nH]1	none
O=[N+]([O-])c1ccccc1N(CC1CO1)S(=O)(=O)c1ccccc1 (stereo not drawn)	none
Cc1onc(-c2ccccc2Cl)c1C(=O)N1CCN(c2ccc(F)cc2)CC1	none
CNc1ccccc1C(C)(C)c1cc(-c2cc(C)cc(C)c2)no1	none
COc1cc(CN2CCCC(N3CCN(c4ccccc4C)CC3)C2)ccc1O (stereo not drawn)	none
C=CCN1C2CCCC1CC(NC(=O)Nc1cc(C)cc(C)c1)C2 (stereo not drawn)	none
CCOc1ccc(OCCC(=O)OCC(=O)Nc2ccc3c(c2)OCCO3)cc1	none
Cn1cc(CN2CCN(Cc3ccccc3)C(CCO)C2)c(-c2ccccc2)n1 (stereo not drawn)	none
O=C(Nc1ccncc1)c1ccc(Cl)c(S(=O)(=O)N2CCCC2)c1	none
Oc1cccc(/C=C/c2ccc3cccc(O)c3n2)c1	none | Jurkat NFkB conf inactive | 697 NFkB conf inactive
Fc1ccc(-c2csc(Nc3ccccn3)n2)c(F)c1	none | Jurkat NFkB conf inactive | 697 NFkB conf inactive
CCCc1nc(SCC(=O)N2CCC(Cc3ccccc3)CC2)c2c(=O)n(C)c(=O)n(C)c2n1	none (no result: GalR3 antag)
Cc1ccc(-c2nnc(/C=C/c3ccccc3)o2)cc1	none | Jurkat NFkB conf inactive | 697 NFkB conf inactive
COc1ccc(N2C(=O)c3n[nH]c(C(C)C)c3C2c2ccccc2)cc1 (stereo not drawn)	none (no result: 697 NFkB inh, Jurkat NFkB inh, JMJD2C inh, NR2E3 ag-1, NR2E3 ag-2)
COc1cc([C@@H]2c3cc4c(cc3[C@H](O)[C@H]3COC(=O)[C@H]23)OCO4)cc(OC)c1OC	Jurkat NFkB inh 73 (no result: GalR3 antag) | Jurkat NFkB conf 62 | 697 NFkB conf inactive
COC(=O)C1C2OC(C(Br)C2Br)C1C(=O)OC (stereo not drawn)	none (no result: 697 NFkB inh, Jurkat NFkB inh, JMJD2C inh, NR2E3 ag-1)
CC(c1ccccc1F)n1cc(C(=O)NCCCn2ccnc2)nn1 (stereo not drawn)	none
CN(C)c1ccc(-c2n(C)c3ccccc3[n+]2C)cc1	697 NFkB inh 42, Jurkat NFkB inh 76 | Jurkat NFkB conf 60 | 697 NFkB conf 57
CCCn1nnnc1SCC(=O)NCc1ccc(OC)cc1	none
c1ccc(-c2csc(Nc3ccccn3)n2)cc1	none | Jurkat NFkB conf inactive | 697 NFkB conf inactive
CCOC(=O)c1cc2c(OC)c(OC)ccc2c2[nH]cc(C#N)c(=O)c12	none (no result: 697 NFkB inh, Jurkat NFkB inh, JMJD2C inh, NR2E3 ag-1)
CCc1cc2c(=O)c(-c3ccc4c(c3)OCCO4)coc2cc1OC(=O)c1ccco1	none | Jurkat NFkB conf inactive | 697 NFkB conf inactive
COc1cccc(Nc2nc(C(N)Cc3ccc(Cl)cc3)cs2)n1 (stereo not drawn)	none (no result: 697 NFkB inh, Jurkat NFkB inh, JMJD2C inh, NR2E3 ag-1)

Screens: PubChem, several laboratories
